Screening data as filed in PubChem BioAssay.
Diaphorase act – counter-screen for diaphorase-based assays: diaphorase activators and chemical reducers; Diaphorase/resazurin coupled assay, resorufin fluorescence, 16 min; hits give high values; 1 = vehicle wells, 0 = NADH-free wells; activation factor at 20 µM; 190,000 tested, 0.005% active;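 active = diaphorase activity raised at least twofold by the compound at 20 µM; inactive = activation factor below 2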
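Material: Purified diaphorase enzyme from Clostridium kluyveri | Buffer or medium: 50 mM HEPES pH 7.4 with 4.542 mM MgCl2, 0.005% Tween 20 | Times: 16 min enzyme reaction, ambient temperature | Signal: Red resorufin fluorescence at 544/590 nm excitation/emission | Measure: Increased resorufin signal from activators or reducing compounds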
Lmaj promast – Leishmania major promastigote growth inhibition. Leishmania major promastigotes, resazurin fluorescence viability. inhibition, % at 10 µM. 200,000 tested, 9% active. AID 1063;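 also: promastigotes grown with compound for 44 hours at 28 °C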
G6PDH counter – counter-screen for G6PDH assay hits: L. mesenteroides G6PDH inhibition. inhibition, % at 5 µM. 200,000 tested, 0.12% active. Purified L. mesenteroides G6PDH, diaphorase/resazurin coupled fluorescence, 45 min. AID 1020
PfGluPho inh – PfG6PD (Plasmodium falciparum) enzyme inhibition. PfGluPho enzyme, NADPH resazurin-diaphorase fluorescence. inhibition, % at 20 µM. 350,000 tested, 0.78% active;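 active = inhibition reaching at least a set limit at 20 µM in the primary screen, cut at about 59% in these data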;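 also: 0% = DMSO wells with substrate and 100% = DMSO wells lacking glucose-6-phosphate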
Diaphorase inh – counter-screen for diaphorase-based assays: diaphorase inhibitors and chemical oxidizers; diaphorase resazurin-to-resorufin fluorescence, NADH, 16 min; bacterial (C. kluyveri) enzyme, not human; inhibition, % at 20 µM; 190,000 tested, 0.69% active; AID 1217;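 active = primary screen inhibition at 20 µM above a set limit, cut at about 50% in these data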;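 also: plate controls were DMSO with full reaction for no effect and wells lacking NADH for full effect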
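Assay system: diaphorase enzyme from Clostridium kluyveri. Quantity: enzyme working solution with 0.14 U/mL diaphorase. Schedule: reaction incubation of 16 min at room temperature. Technique: resorufin fluorescence, excitation 544 nm, emission 590 nm. Controls: No-NADH positive control and DMSO neutral control.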
DTT redox prof – compounds producing H2O2 with reducing agent – biochemical, NIH compound library profiling, artefact control for MLSCN library redox annotation, primary screen. DTT-dependent redox cycling H2O2, phenol red/HRP absorbance; 100% = 100 µM peroxide control, 0% = buffer. activation, % at 10 µM. 200,000 tested, 0.03% active. AID 878;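 active = activation of at least 50% relative to the plate's high and low controls in the primary single-dose screen; inactive = activation below 50%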;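 also: compound incubated with DTT at 0.8 mM final as the reducing agent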
L major 1uM – blocks Leishmania major promastigote growth at 1 uM, repeat screen; shares compounds with Lmaj promast; L. major promastigote growth, resazurin fluorescence, 48 h; inhibition, % at 1 µM; 1,100 tested, 13% active;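 active = inhibition above about 50% in both repeat tests, limit read from the data; inconclusive = one repeat under the set limit, the other over it; inactive = both repeats under the set limit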
An asterisk follows results filed as active; ? = inconclusive; nt = not tested or not shown. Shown is part of a subset that was picked to be rich in hits. Rule as the data show it, unless noted: active = inhibition above about 50%; inactive = the rest.

SMILES	Diaphorase act	Lmaj promast	G6PDH counter	PfGluPho inh	Diaphorase inh	DTT redox prof	L major 1uM
O=C(N/N=C/c1c[nH]c2ccccc12)c1ccccc1	nt	nt	nt	1	nt	nt	nt
O=C(NC1CCCCC1)C(c1ccc(F)cc1)N(Cc1ccco1)C(=O)Cn1nnc2ccccc21 (stereo not given)	0.9	44	2	4	7	2	nt
CCCCSc1nnc([C@H](CC(C)C)NC(=O)OC(C)(C)C)o1	0.9	76*	12	1	14	2	30
CC(C)(C)C(=O)[C@@H]1[C@@H]2C(=O)N(Cc3ccccc3)C(=O)[C@@H]2[C@H]2c3ccccc3C=CN12	0.8	68*	15	nt	16	2	-8
CCOCCN1CCN(C2c3ccccc3CSc3ccccc32)CC1 (stereo not given)	nt	nt	nt	4	nt	nt	nt
Cc1cc(C)nc(NC(=O)Cc2ccc(Br)cc2)n1	1	3	0	-4	-2	-1	nt
C#CCSc1nsc(SCC#C)c1C#N	0.9	94*	-6	3	14	-1	-14
FC(F)(F)c1nc2ccccc2n2c(-c3c(Cl)cccc3Cl)nnc12	0.9	57*	7	-22	15	1	-5
Cc1nnc(Sc2nc3ccccc3o2)c2ccccc12	0.8	64*	-3	12	23	2	-3
Cc1cccc2cc(-c3ccccc3)c(-c3ccccc3)c[n+]12	1	100*	0	5	1	0	30
CCCCCn1c(=N)n(CC(O)COc2ccccc2OC)c2ccccc21 (stereo not given)	0.9	83*	6	2	12	0	6
CCOCCCNC(=S)Nc1ccc2nc3n(c(=O)c2c1)CCCCC3	1	8	-3	-11	4	-1	nt
O=C(C1=C[C@H](C2CC2)C[C@H](OCc2ccc(CO)cc2)O1)N1CCN(Cc2ccc3c(c2)OCO3)CC1	0.8	31	6	6	25	-1	nt
CCOC(=O)c1nc2cc3n(c(C)c-2c1C)C(C)C(CC)=C3C (stereo not given)	nt	99*	nt	-8	nt	0	29
COc1ccc(CN(C)C(=O)c2ccc(Cl)c(S(=O)(=O)NCc3cccnc3)c2)cc1F	nt	nt	nt	7	nt	nt	nt
Oc1ccc(Cl)cc1C1=NCCNC(C(F)(F)C(F)F)=C1	0.9	76*	3	-4	13	1	-18
S=c1[nH]ccn1-c1cccc(Cl)c1	0.8	59*	11	15	20	0	-14
COC(=O)c1ccc(-c2ccc(CNCC(O)c3ccccc3)o2)cc1 (stereo not given)	1	99*	-36	-2	-2	-2	55*
CC(NC(=O)OCc1ccccc1)C(=O)N1CC(O)CC1C(=O)O (stereo not given)	1	-5	-8	-12	-3	1	nt
COC(=O)c1cc(NC(=S)NC(=O)c2ccccc2)ccc1N1CCOCC1	nt	nt	nt	-7	nt	nt	nt
CCCC1COC(Cn2cncn2)(c2ccc(C)cc2)O1 (stereo not given)	0.9	55*	0	4	14	0	-1
CS(=O)(=O)N(CCc1ccccc1)CC(=O)N1CCN(Cc2ccc3c(c2)OCO3)CC1	1	-3	11	-13	-1	-1	nt
O=C(CSc1nnc(-c2ccccc2)n1Cc1ccco1)Nc1ccc2c(c1)OCCO2	0.9	37	-1	-2	15	0	nt
CCCNCC1C(Oc2ccc(Cl)cc2)C(=O)N1c1ccccc1C (stereo not given)	1	91*	6	-1	-2	0	-12
C1CCC(OCCN2CCN(CCOC3CCCCC3)CC2)CC1	1	95*	2	-6	3	2	46
SMILES	Diaphorase act	Lmaj promast	G6PDH counter	PfGluPho inh	Diaphorase inh	DTT redox prof	L major 1uM
Cc1ccc(N=C(NOCc2ccc(Cl)cc2Cl)c2nonc2N)c(C)c1	0.8	98*	1	29	20	0	20
CN(CCCNC(=O)c1ccc(N2CCCC2=O)cc1)c1ccccc1	0.9	-2	10	-2	8	-3	nt
COc1ccccc1C(=O)NNC(=O)C(=O)N1CCCCC1	nt	nt	nt	-8	nt	nt	nt
CSc1ccc(CCNC(=O)c2cccc3c2C(=O)N(C2CCCCC2)C3)cc1	nt	nt	nt	5	nt	nt	nt
O=C(NC1CC(=O)N(c2ccc(Cl)cc2)C1)N1CCN(C(=O)c2ccco2)CC1 (stereo not given)	nt	nt	nt	-6	nt	nt	nt
CCCc1nnc(NC(=O)CCC(=O)NC2CCCc3ccccc32)s1 (stereo not given)	1	7	38	-8	-2	0	nt
CCOC(=O)C[C@H]1c2ccccc2S(=O)(=O)N1c1cccc(OC)c1	nt	nt	nt	9	nt	nt	nt
O=C(N/C=N/OCc1cccc(C(F)(F)F)c1)N1OC[C@@H]2COc3ccc4ccccc4c3[C@@H]21	0.9	92*	4	16	15	-2	-3
COC(=O)CNc1nc(-c2ccccc2F)nc2ccccc12	0.9	59*	-17	-15	13	-1	56*
Cc1ccc(CNC(=O)CSc2ncc(C(=O)Nc3ccccc3)c(=O)n2C)cc1	nt	nt	nt	6	nt	nt	nt
O=c1cc(-c2cccc3ccccc23)[nH][nH]1	0.9	80*	-6	13	9	5	-11
CCN(CC)CCNC(=O)c1[nH]c2ccc(OCc3ccccc3)cc2c1C	1.3	100*	0	13	-25	-1	-17
O=C(Nc1nnc(CCc2ccccc2)s1)c1ccccc1F	nt	nt	nt	6	nt	nt	nt
Cc1nn(CCCC(=O)NCc2ccco2)c(=O)c2nn(-c3ccccc3)c(C)c12	nt	nt	nt	-6	nt	nt	nt
COC(=O)C(C)Oc1ccc2c3c(c(=O)oc2c1)CCCCC3 (stereo not given)	1	-1	-6	22	-1	2	nt
Cc1cccc(C(=O)N[C@H](C(=O)Nc2cc(S(=O)(=O)N3CCCCC3)ccc2C)C(C)C)c1	0.8	-1	-8	-5	24	0	nt
Cc1ccccc1N=C1Nc2ccccc2CS1	0.9	51*	0	-6	11	0	6
Cc1ccc(C23CC4CC(CC(CN)(C4)C2)C3)cc1	1.1	100*	5	-6	-14	0	13
O=C1CN(CC(=O)N2CCOCC2)c2ccccc2O1	0.9	-1	43	nt	8	1	nt
O=C(NNc1ccccc1)C(=O)NNS(=O)(=O)c1ccc([N+](=O)[O-])cc1	0.9	89*	1	-19	12	0	11
C/C(=N\Nc1ncc(Br)cn1)c1cccc([N+](=O)[O-])c1	nt	nt	nt	21	nt	nt	nt
Cc1ccccc1OCC(=O)Nc1cc(S(=O)(=O)N2CCCCC2)ccc1N1CCN(C)CC1	1	46	-4	-2	1	0	nt
CCC(C)c1ccc(NC(=O)COC(=O)C2=COCCO2)cc1 (stereo not given)	1	1	15	-3	3	0	nt
COc1cc(/C=N/NC(=O)c2ccncc2)ccc1OCCN1CCCCC1	1	-9	2	-4	-2	0	nt
